We go through two molecules from ChEMBL document CHEMBL1137494, “The antiviral drug ribavirin is a selective inhibitor of S-adenosyl-L-homocysteine hydrolase from Trypanosoma cruzi” (Bioorg Med Chem, 2007).

Test [1] deals with Trypanosoma cruzi. The experiment in a line: Inactivation of Trypanosoma cruzi recombinant S-adenosyl-L-homocysteine hydrolase NADH form expressed in Escherichia coli JM109 assessed by measuring fluorescence.
Test [2] has as its target Adenosylhomocysteinase (Homo sapiens) (UniProt P23526). The experiment in a line: Inactivation of human recombinant S-adenosyl-L-homocysteine hydrolase NAD+ form expressed in Escherichia coli JM109 assessed as increase in fluorescence at 200 uM. In a few lines: (§1)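 NAD+-reconstituted enzyme (10 μM) incubated with 200 μM ribavirin plus 100 μM NAD+ in 50 mM phosphate pH 7.2, 1 mM EDTA at 37 °C; rise in NADH fluorescence (ex 340/em 450 nm) followed over time and fit to first-order relationship.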

The target is the same in test [3]. Put plainly: Binding to human recombinant S-adenosyl-L-homocysteine hydrolase NADH form expressed in Escherichia coli JM109. In outline:
(§2)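 Apo-enzyme reconstituted with 1 mM NADH (pH 8.5, 12 h, 4 °C) and gel-filtration purified; 10 μM enzyme incubated with ribavirin 0-6 mM in 50 mM phosphate pH 7.2, 1 mM EDTA, 37 °C. Quenching of bound NADH fluorescence (ex 340/em 450 nm) fit to hyperbolic saturation model to give dissociation constant KR.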

For test [4], the system named is Trypanosoma cruzi. The experiment in a line: Ratio of kinact for Trypanosoma cruzi recombinant S-adenosyl-L-homocysteine hydrolase NAD form to KI for Trypanosoma cruzi recombinant S-adenosyl-L-homocysteine hydrolase NAD form.
The test system of test [5] is Trypanosoma cruzi. The experiment in a line: Inactivation of Trypanosoma cruzi recombinant S-adenosyl-L-homocysteine hydrolase NAD+ form expressed in Escherichia coli JM109 at 100 uM. In outline:
(§3)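 Enzyme (1 μM), fully reconstituted with NAD+, incubated with 100 μM ribavirin and 50 μM NAD+ in phosphate pH 7.2 at 37 °C; remaining hydrolytic activity (AdoHcy → Ado + Hcy, ADA-coupled, DTNB read at 412 nm, 22 °C) sampled over time; first-order inactivation rate constant.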

Test [6] addresses Adenosylhomocysteinase (Homo sapiens) (UniProt P23526). The experiment in a line: Inactivation of human recombinant S-adenosyl-L-homocysteine hydrolase NAD+ form expressed in Escherichia coli JM109 at 100 uM. In a few lines:
as §3

Test [7] shares this target. The experiment in a line: Ratio of kinact for human recombinant S-adenosyl-L-homocysteine hydrolase NAD+ form to KI for human recombinant S-adenosyl-L-homocysteine hydrolase NAD+.
For test [8], the system named is Trypanosoma cruzi. The experiment in a line: Inactivation of Trypanosoma cruzi recombinant S-adenosyl-L-homocysteine hydrolase NAD+ form expressed in Escherichia coli JM109 assessed as increase in fluorescence at 200 uM. In a few lines:
as §1

The subject of test [9] is Trypanosoma cruzi. The experiment in a line: Binding to Trypanosoma cruzi recombinant S-adenosyl-L-homocysteine hydrolase NADH form expressed in Escherichia coli JM109. In a few lines:
as §2

Chain of Adenosylhomocysteinase (Homo sapiens) (P23526 2-432 limits assumed): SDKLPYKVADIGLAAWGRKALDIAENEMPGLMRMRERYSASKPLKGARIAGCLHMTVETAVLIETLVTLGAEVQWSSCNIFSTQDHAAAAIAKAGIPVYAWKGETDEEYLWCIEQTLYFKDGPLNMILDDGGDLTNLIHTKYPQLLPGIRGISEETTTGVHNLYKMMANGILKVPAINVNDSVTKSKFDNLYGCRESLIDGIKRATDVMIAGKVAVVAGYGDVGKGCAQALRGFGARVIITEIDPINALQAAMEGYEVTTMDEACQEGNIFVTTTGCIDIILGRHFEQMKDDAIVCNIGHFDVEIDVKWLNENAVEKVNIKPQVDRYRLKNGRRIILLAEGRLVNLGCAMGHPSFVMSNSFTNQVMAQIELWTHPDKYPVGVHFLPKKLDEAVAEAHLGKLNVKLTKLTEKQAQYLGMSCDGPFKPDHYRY

Consider `Nc1ncnc2c1ncn2[C@@H]1C=C[C@@H](O)[C@H]1O`, for which, in the test with Trypanosoma cruzi [1], the Fluorescence intensity came out at 5.4%.

`NC(=O)c1ncn([C@@H]2O[C@H](CO)[C@@H](O)[C@H]2O)n1`: the Fluorescence intensity in test [2] worked out at 182000; with Trypanosoma cruzi [8], 227000. Moreover, the KR in test [3] came out at 407 µM; in the test on Trypanosoma cruzi [9] it was 586 µM. Also, the figures for the Ratio (with Trypanosoma cruzi [4]; in test [7]) were 3.92 M⁻¹ s⁻¹ and 0.56 M⁻¹ s⁻¹, respectively. The Activity entry was “Dose-dependent effect” with Trypanosoma cruzi [5], “Dose-dependent effect” in test [6] and 3.13 10^10/M in the test on Trypanosoma cruzi [1].
